pIC50: −log10 of the molar value. Calls of active or inactive are those of the source. The rule behind the calls is not given here.
What was measured:
[1] = Inhibition of alpha glucosidase; set-up: species or system Homo sapiens
Outline: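 The enzyme (25 mU/mL) was preincubated with a range of compound concentrations in 10 mM phosphate buffer, pH 7.2, at 37 °C for 10 min. p-Nitrophenyl-alpha-D-glucopyranoside was then added to 0.16 mM final and incubated 30 min at 37 °C. The reaction was basified with 0.5 M Na2CO3 and released p-nitrophenol read at 400 nm. IC50 values were derived.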

[2] = target: T1, Oxysterols receptor LXR-alpha (Homo sapiens) (UniProt Q13133); test: Antagonist activity at human recombinant LXRalpha expressed in HEK293 cells assessed as inhibition of T0901317-induced transcriptional activation at 100 uM by luciferase assay; type: functional, cell-based
T1 sequence (whole entry): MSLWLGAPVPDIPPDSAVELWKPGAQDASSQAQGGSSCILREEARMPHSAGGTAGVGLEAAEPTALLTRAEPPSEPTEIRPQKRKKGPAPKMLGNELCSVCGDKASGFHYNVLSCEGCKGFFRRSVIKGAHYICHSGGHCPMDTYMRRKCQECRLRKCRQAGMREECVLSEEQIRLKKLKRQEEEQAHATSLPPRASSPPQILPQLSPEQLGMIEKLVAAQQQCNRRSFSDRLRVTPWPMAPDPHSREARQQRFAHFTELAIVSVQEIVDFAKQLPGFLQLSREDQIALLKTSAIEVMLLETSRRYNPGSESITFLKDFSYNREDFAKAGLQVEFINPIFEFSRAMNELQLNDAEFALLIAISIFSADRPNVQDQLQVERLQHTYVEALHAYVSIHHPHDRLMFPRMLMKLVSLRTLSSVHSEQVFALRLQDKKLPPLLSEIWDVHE
Outline: (§1)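 GAL4 DNA-binding domain fused to human LXR (alpha or beta) as receptor plasmid, TK-MH100x4-LUC reporter, and CMX beta-galactosidase for normalization. HEK293 cells in DMEM with 5% FBS, 37 °C, 5% CO2. Transfected by calcium phosphate coprecipitation. Compounds added 8 h post-transfection together with 0.1 µM T0901317, whose response alone was set as 100%. Luciferase read on a luminometer. Three repeats, normalized averages.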

[3] = target: T2, Oxysterols receptor LXR-beta (Homo sapiens) (UniProt P55055); test: Antagonist activity at human recombinant LXRbeta expressed in HEK293 cells assessed as inhibition of T0901317-induced transcriptional activation at 100 uM by luciferase assay; type: functional, cell-based; outline: as §1
T2 sequence (whole entry): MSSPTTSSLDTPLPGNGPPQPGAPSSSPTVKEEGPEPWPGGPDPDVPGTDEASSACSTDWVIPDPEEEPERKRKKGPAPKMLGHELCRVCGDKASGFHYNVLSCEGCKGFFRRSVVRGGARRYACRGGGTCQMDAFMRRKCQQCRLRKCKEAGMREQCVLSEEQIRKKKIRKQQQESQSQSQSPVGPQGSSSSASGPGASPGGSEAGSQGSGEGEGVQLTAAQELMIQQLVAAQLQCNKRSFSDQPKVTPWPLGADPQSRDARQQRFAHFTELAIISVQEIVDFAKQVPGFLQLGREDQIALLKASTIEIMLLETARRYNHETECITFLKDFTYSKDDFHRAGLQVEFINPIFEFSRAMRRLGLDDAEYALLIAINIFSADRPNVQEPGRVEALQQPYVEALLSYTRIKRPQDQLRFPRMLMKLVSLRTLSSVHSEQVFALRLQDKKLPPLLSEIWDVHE

[4] = test system: HEK293; test: Cytotoxicity against HEK293 cells at 100 uM; type: cell-based; conditions: human, hek293, 100 µM
[5] = species: Homo sapiens; test: Inhibition of dipeptidylpeptidase 4
[6] = species: Homo sapiens; test: Inhibition of maltase
[7] = target: T3, Oxysterols receptor LXR-alpha (Homo sapiens, UniProt Q13133); test: Antagonist activity at human recombinant LXRalpha expressed in HEK293 cells assessed as inhibition of T0901317-induced transcriptional activation by luciferase assay; type: functional, cell-based
T3 sequence (Q13133 whole entry): T1 sequence (whole entry)

[8] = target: T4, Oxysterols receptor LXR-beta (Homo sapiens, UniProt P55055); test: Antagonist activity at human recombinant LXRbeta expressed in HEK293 cells assessed as inhibition of T0901317-induced transcriptional activation by luciferase assay; type: functional, cell-based
T4 sequence (P55055 whole entry): T2 sequence (whole entry)

SMILES | pIC50 [1] | inhibition [2] | inhibition [3] | other results
O=C1c2c(Cl)c(Cl)c(Cl)c(Cl)c2C(=O)N1Cc1ccccc1 | 4.96 | 60% | 51% | –
CCCCCCc1ccccc1N1C(=O)c2ccccc2C1=O | 4.61 | – | – | Activity [4]: 57%; Activity [5]: inactive; Activity [6]: inactive; pIC50 [7]: 4.89; pIC50 [8]: 4.19
O=C1c2c(Cl)c(Cl)c(Cl)c(Cl)c2C(=O)N1CCCCCc1ccccc1 | 5.46 | 42% | 3% | –
O=C1c2cc(Cl)c(Cl)cc2C(=O)N1CCCCc1ccccc1 | – | 50% | 35% | –
O=C1c2c(Cl)c(Cl)c(Cl)c(Cl)c2C(=O)N1CCCc1ccccc1 | 5.35 | 59% | 52% | –
O=C1c2c(Cl)c(Cl)c(Cl)c(Cl)c2C(=O)N1CCCCCCCCCCc1ccccc1 | 5.17 | – | – | Activity [2]: inactive; Activity [3]: inactive
O=C1c2c(Cl)c(Cl)c(Cl)c(Cl)c2C(=O)N1CCCCc1ccccc1 | 5.70 | 53% | 49% | –
CC(C)c1cccc(C(C)C)c1N1C(=O)c2c(Cl)c(Cl)c(Cl)c(Cl)c2C1=O | 5.62 | 61% | 49% | –
O=C1c2c(Cl)c(Cl)c(Cl)c(Cl)c2C(=O)N1c1ccccc1 | 5.59 | – | – | Activity [2]: inactive; Activity [3]: inactive
O=C1c2c(Cl)c(Cl)c(Cl)c(Cl)c2C(=O)N1CCc1ccccc1 | 5.22 | 38% | 38% | –
O=C1c2ccccc2C(=O)N1c1ccccc1CCc1ccccc1 | 4.79 | – | – | Activity [4]: 48%; Activity [5]: inactive; Activity [6]: inactive
O=C1c2ccc(Cl)cc2C(=O)N1CCCCc1ccccc1 | – | 66% | 45% | –
CC(C)c1cccc(C(C)C)c1N1C(=O)c2ccccc2C1=S | 5.10 | 94% | 92% | Activity [4]: 73%; Activity [5]: Active; Activity [6]: Active

— ChEMBL document CHEMBL1139976, “Liver X receptor antagonists with a phthalimide skeleton derived from thalidomide-related glucosidase inhibitors” (Bioorg Med Chem Lett, 2007)
